Data on 18 compounds can be found in ChEMBL document CHEMBL1143614, “Structure-activity relationships of the unique and potent agouti-related protein (AGRP)-melanocortin chimeric Tyr-c[beta-Asp-His-DPhe-Arg-Trp-Asn-Ala-Phe-Dpr]-Tyr-NH2 peptide template” (J Med Chem, 2005).

The target of assay [1] is Melanocortin receptor 4 (Mus musculus) (UniProt P56450).
The target in assay [2] is Melanocyte-stimulating hormone receptor (Mus musculus, UniProt Q01727). Briefly: Effective concentration for mouse Melanocortin-1 receptor.
For assay [3], the target named is Melanocortin receptor 4 (Mus musculus, UniProt P56450). The experiment in a line: Effective concentration for mouse Melanocortin-4 receptor. Summed up:
(§1)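 HEK-293 cells stably expressing the mouse receptor (G418 selection), transiently transfected with a CRE/β-galactosidase reporter. Forskolin (10^-4 M) served as the control. After lysis, ONPG was added at 37° and OD405 was read. Signals were normalized to protein content and forskolin; EC50 came from a nonlinear least-squares fit, duplicate or more independent experiments in quadruplicate.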

The target in assay [4] is Melanocortin receptor 5 (Mus musculus, UniProt P41149). The experiment in a line: Effective concentration for mouse Melanocortin-5 receptor.
Assay [5] addresses Melanocortin receptor 3 (Mus musculus) (UniProt P33033). The experiment in a line: Relative percent of stimulatory activity for mouse Melanocortin-3 receptor at 100 uM. Summed up:
(§2)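 HEK-293 cells stably expressing mouse melanocortin receptors (G418-selected) were transiently transfected with a CRE/β-galactosidase reporter. 48 h after transfection, cells were stimulated for 6 h with peptide (10^-4 to 10^-12 M) or forskolin (10^-4 M) in DMEM with 0.1 mg/mL BSA and 0.1 mM IBMX. Lysates were incubated with ONPG at 37° and read at OD405. Signals were normalized to relative protein (OD595) and to forskolin response. EC50 came from nonlinear least-squares fits of duplicate experiments in quadruplet or more.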

For assay [6], the species on record is Mus musculus. Briefly: Relative effective concentration for Melanocortin-3 and Melanocortin-4 receptors.
Assay [7] addresses Melanocortin receptor 3 (Mus musculus, UniProt P33033). Briefly: Effective concentration for mouse Melanocortin-3 receptor. Summed up:
as §1

Assay [8] deals with Melanocortin receptor 3 (Mus musculus) (UniProt P33033). The experiment in a line: Antagonist activity for mouse Melanocortin-3 receptor. The format is functional.
Assay [9] deals with Melanocortin receptor 4 (Mus musculus) (UniProt P56450). The experiment in a line: Partial agonist concentration for mouse Melanocortin-4 receptor. The format is functional.
Assay [10] shares this target. Briefly: Partial agonist activity towards mouse Melanocortin-4 receptor. The format is functional. A digest of the protocol:
as §2

The target in assay [11] is Melanocortin receptor 3 (Mus musculus) (UniProt P33033). The experiment in a line: Agonist activity for mouse Melanocortin-3 receptor. The class given is functional. A digest of the protocol:
as §2

For assay [12] the target is unchanged. The experiment in a line: Partial agonist activity towards mouse Melanocortin-3 receptor. The format is functional. Summed up:
as §2

Where a SMILES comes first, the peptide text is derived from it. Bridges are numbered along the chain shown (N, C = ends).

Melanocortin receptor 4 (Mus musculus), sequence (P56450 whole entry): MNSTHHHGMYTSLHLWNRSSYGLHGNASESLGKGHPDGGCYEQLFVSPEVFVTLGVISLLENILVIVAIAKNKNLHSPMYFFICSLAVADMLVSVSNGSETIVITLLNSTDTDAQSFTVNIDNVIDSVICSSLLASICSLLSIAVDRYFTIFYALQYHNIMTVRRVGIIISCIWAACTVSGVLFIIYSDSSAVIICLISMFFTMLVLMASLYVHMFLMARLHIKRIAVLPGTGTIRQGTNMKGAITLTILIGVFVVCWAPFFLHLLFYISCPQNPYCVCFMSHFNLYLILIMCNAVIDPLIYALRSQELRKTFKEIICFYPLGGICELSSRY
Melanocortin receptor 4, sequence (P56450 whole entry): as above
Melanocyte-stimulating hormone receptor, sequence (Q01727 whole entry): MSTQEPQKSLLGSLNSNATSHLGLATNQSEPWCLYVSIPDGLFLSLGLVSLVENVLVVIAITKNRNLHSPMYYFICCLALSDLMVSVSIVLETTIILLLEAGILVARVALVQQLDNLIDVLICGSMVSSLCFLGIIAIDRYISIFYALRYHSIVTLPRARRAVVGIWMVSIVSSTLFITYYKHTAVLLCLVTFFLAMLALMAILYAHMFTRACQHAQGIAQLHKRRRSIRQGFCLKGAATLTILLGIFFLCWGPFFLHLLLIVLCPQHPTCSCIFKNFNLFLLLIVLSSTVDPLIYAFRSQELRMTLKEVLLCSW
Melanocortin receptor 5, sequence (P41149 whole entry): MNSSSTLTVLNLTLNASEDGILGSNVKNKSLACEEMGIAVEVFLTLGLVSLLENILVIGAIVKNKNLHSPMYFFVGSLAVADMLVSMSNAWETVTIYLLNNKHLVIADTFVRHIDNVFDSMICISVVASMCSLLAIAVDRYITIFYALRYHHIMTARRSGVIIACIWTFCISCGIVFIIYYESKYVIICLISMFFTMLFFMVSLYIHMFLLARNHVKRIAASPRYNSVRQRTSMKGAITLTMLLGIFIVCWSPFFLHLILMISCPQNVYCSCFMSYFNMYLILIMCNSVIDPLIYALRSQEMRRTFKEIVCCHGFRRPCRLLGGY
Melanocortin receptor 3, sequence (P33033 whole entry): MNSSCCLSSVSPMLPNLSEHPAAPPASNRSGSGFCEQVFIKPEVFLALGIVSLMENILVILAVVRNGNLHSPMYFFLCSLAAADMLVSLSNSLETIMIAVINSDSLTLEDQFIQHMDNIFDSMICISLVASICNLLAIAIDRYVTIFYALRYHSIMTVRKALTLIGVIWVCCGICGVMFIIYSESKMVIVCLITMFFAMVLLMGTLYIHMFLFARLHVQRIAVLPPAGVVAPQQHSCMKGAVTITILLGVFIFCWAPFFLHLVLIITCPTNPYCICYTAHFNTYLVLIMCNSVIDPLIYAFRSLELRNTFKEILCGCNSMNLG
Melanocortin receptor 3 (Mus musculus), sequence (P33033 whole entry): as above

The pA2 is the negative logarithm of the molar antagonist concentration that doubles the agonist concentration needed for the same response. Lower therefore signals lower antagonist potency. In assay [1], `C[C@@H]1NC(=O)[C@H](CC(N)=O)NC(=O)[C@H](Cc2ccccc2)NC(=O)[C@H](Cc2ccccc2)NC(=O)[C@H](CCCN=C(N)N)NC(=O)[C@@H](NC(=O)[C@@H](N)Cc2ccc(O)cc2)CSSC[C@@H](C(=O)N[C@@H](Cc2ccc(O)cc2)C(N)=O)NC(=O)[C@H](Cc2ccccc2)NC1=O` (H-YCRFFNAFCY-NH2; disulfide 2-9) returned a pA2 of 6.8.
As usually defined, the EC50 is the concentration at which the effect is half-maximal. Low readings indicate a more potent agent, high ones a less potent agent. Regarding `C[C@@H]1NC(=O)[C@H](CC(N)=O)NC(=O)[C@@H]2CCCN2C(=O)[C@H](CCCNC(=N)N)NC(=O)[C@@H](Cc2ccccc2)NC(=O)[C@H](Cc2c[nH]cn2)NC(=O)[C@@H](NC(=O)[C@@H](N)Cc2ccc(O)cc2)CC(=O)NC[C@@H](C(=O)N[C@@H](Cc2ccc(O)cc2)C(N)=O)NC(=O)[C@H](Cc2ccccc2)NC1=O`, the values for the EC50 in [2], in [3] and in assay [4] were 1000 nM, 7200 nM and 700 nM, respectively.
In the same order, the values of `C[C@@H]1NC(=O)[C@H](CC(N)=O)NC(=O)[C@H](Cc2c[nH]c3ccccc23)NC(=O)[C@H](CCCN=C(N)N)NC(=O)[C@@H](Cc2ccccc2)NC(=O)C2(CCc3ccccc3C2)NC(=O)[C@@H](NC(=O)[C@@H](N)Cc2ccc(O)cc2)CC(=O)NC[C@@H](C(=O)N[C@@H](Cc2ccc(O)cc2)C(N)=O)NC(=O)[C@H](Cc2ccccc2)NC1=O` (mixture of isomers) are 690 nM, 115 nM and 440 nM.
In assay [5], `C[C@@H]1NC(=O)[C@H](CC(N)=O)NC(=O)[C@H](Cc2c[nH]c3ccccc23)NC(=O)[C@H](CCCN=C(N)N)NC(=O)[C@H](C)NC(=O)[C@H](Cc2c[nH]cn2)NC(=O)[C@@H](NC(=O)[C@@H](N)Cc2ccc(O)cc2)CC(=O)N([C@@H](Cc2ccc(O)cc2)C(N)=O)[C@@](C)(C(=O)O)NC(=O)[C@H](Cc2ccccc2)NC1=O` registered an SA of 60%.
Consider `C[C@@H]1NC(=O)[C@H](CC(N)=O)NC(=O)[C@H](C)NC(=O)[C@H](CCCN=C(N)N)NC(=O)[C@@H](Cc2ccccc2)NC(=O)[C@H](Cc2c[nH]cn2)NC(=O)[C@@H](NC(=O)[C@@H](N)Cc2ccc(O)cc2)CC(=O)N([C@@H](Cc2ccc(O)cc2)C(N)=O)[C@@](C)(C(=O)O)NC(=O)[C@H](Cc2ccccc2)NC1=O`, for which, in assay [6], the Selectivity ratio is 19. The compound also displayed an EC50 in assay [7] of 13500 nM.
With `C[C@@H]1NC(=O)[C@H](CC(N)=O)NC(=O)[C@H](Cc2c[nH]c3ccccc23)NC(=O)[C@H](CCCN=C(N)N)NC(=O)[C@@H](Cc2ccc3ccccc3c2)NC(=O)[C@H](Cc2c[nH]cn2)NC(=O)[C@@H](NC(=O)[C@@H](N)Cc2ccc(O)cc2)CC(=O)N([C@@H](Cc2ccc(O)cc2)C(N)=O)[C@@](C)(C(=O)O)NC(=O)[C@H](Cc2ccccc2)NC1=O`, the pA2 in assay [8] was determined as 8.2; in assay [9], 9.1.
For `C[C@@H]1NC(=O)[C@H](CC(N)=O)NC(=O)[C@H](Cc2c[nH]c3ccccc23)NC(=O)[C@H](C)NC(=O)[C@@H](Cc2ccccc2)NC(=O)[C@H](Cc2c[nH]cn2)NC(=O)[C@@H](NC(=O)[C@@H](N)Cc2ccc(O)cc2)CC(=O)N([C@@H](Cc2ccc(O)cc2)C(N)=O)[C@@](C)(C(=O)O)NC(=O)[C@H](Cc2ccccc2)NC1=O`, the Selectivity ratio in assay [6] came to 730. In addition, the response in [7] was half-maximal at 23800 nM (EC50).
Regarding `C[C@@H]1NC(=O)[C@H](CC(N)=O)NC(=O)[C@H](Cc2c[nH]c3ccccc23)NC(=O)[C@H](CCCN=C(N)N)NC(=O)[C@@H](Cc2ccc(I)cc2)NC(=O)[C@H](Cc2c[nH]cn2)NC(=O)[C@@H](NC(=O)[C@@H](N)Cc2ccc(O)cc2)CC(=O)N([C@@H](Cc2ccc(O)cc2)C(N)=O)[C@@](C)(C(=O)O)NC(=O)C(Cc2ccccc2)NC1=O` (stereo in doubt), the pA2 in assay [10] was 9.4; in assay [8] it was 8.8.
For the compound `C[C@@H]1NC(=O)[C@H](CC(N)=O)NC(=O)[C@H](Cc2c[nH]c3ccccc23)NC(=O)[C@H](CCCN=C(N)N)NC(=O)[C@@H](Cc2ccccc2)NC(=O)C2(CCc3ccccc3C2)NC(=O)[C@@H](NC(=O)[C@@H](N)Cc2ccc(O)cc2)CC(=O)N([C@@H](Cc2ccc(O)cc2)C(N)=O)[C@@](C)(C(=O)O)NC(=O)[C@H](Cc2ccccc2)NC1=O` (mixture of isomers), in [11], the pA2 was determined as 6.4. The compound further returned an SA in [5] of 40%.
For `C[C@@H]1NC(=O)[C@H](CC(N)=O)NC(=O)[C@H](Cc2ccccc2)NC(=O)[C@H](Cc2ccccc2)NC(=O)[C@H](CCCNC(=N)N)NC(=O)[C@@H](NC(=O)[C@@H](N)Cc2ccc(O)cc2)CSSC[C@@H](C(=O)N[C@@H](Cc2ccc(O)cc2)C(N)=O)NC(=O)[C@H](Cc2ccccc2)NC1=O` (H-YCRFFNAFCY-NH2; disulfide 2-9), the EC50 in [7] and in [4] was > 100000 nM throughout.
`C[C@@H]1NC(=O)[C@H](CC(N)=O)NC(=O)[C@H](Cc2c[nH]c3ccccc23)NC(=O)[C@H](CCCN=C(N)N)NC(=O)[C@@H](Cc2ccccc2)NC(=O)[C@H](Cc2ccccc2)NC(=O)[C@@H](NC(=O)[C@@H](N)Cc2ccc(O)cc2)CC(=O)N([C@@H](Cc2ccc(O)cc2)C(N)=O)[C@@](C)(C(=O)O)NC(=O)[C@H](Cc2ccccc2)NC1=O` returned a pA2 in [12] of 7.2.
Same read-out and setting: the result for `C[C@@H]1NC(=O)[C@H](CC(N)=O)NC(=O)[C@H](Cc2c[nH]c3ccccc23)NC(=O)[C@H](CCCN=C(N)N)NC(=O)[C@@H](Cc2ccccc2)NC(=O)[C@@H]2CCCN2C(=O)[C@@H](NC(=O)[C@@H](N)Cc2ccc(O)cc2)CC(=O)N([C@@H](Cc2ccc(O)cc2)C(N)=O)[C@@](C)(C(=O)O)NC(=O)[C@H](Cc2ccccc2)NC1=O` reads 7.2.
In the case of `C[C@@H]1NC(=O)[C@H](CC(N)=O)NC(=O)[C@@H](Cc2ccc3ccccc3c2)NC(=O)[C@H](CCCN=C(N)N)NC(=O)[C@@H](Cc2ccccc2)NC(=O)[C@H](Cc2c[nH]cn2)NC(=O)[C@@H](NC(=O)[C@@H](N)Cc2ccc(O)cc2)CC(=O)N([C@@H](Cc2ccc(O)cc2)C(N)=O)[C@@](C)(C(=O)O)NC(=O)[C@H](Cc2ccccc2)NC1=O`, the Selectivity ratio in [6] was 10. The same compound had an EC50 in assay [7] of 6.5 nM.
As for `C[C@@H]1NC(=O)[C@H](CC(N)=O)NC(=O)[C@H](C)NC(=O)[C@H](CCCNC(=N)N)NC(=O)[C@@H](Cc2ccccc2)NC(=O)[C@H](Cc2c[nH]cn2)NC(=O)[C@@H](NC(=O)[C@@H](N)Cc2ccc(O)cc2)CC(=O)NC[C@@H](C(=O)N[C@@H](Cc2ccc(O)cc2)C(N)=O)NC(=O)[C@H](Cc2ccccc2)NC1=O`, the figures for the EC50 in [2], in assay [3] and in assay [4] were 350 nM, 710 nM and 50.1 nM, respectively.
`C[C@@H]1NC(=O)[C@H](CC(N)=O)NC(=O)[C@H](Cc2ccc3ccccc3c2)NC(=O)[C@H](CCCN=C(N)N)NC(=O)[C@@H](Cc2ccccc2)NC(=O)[C@H](Cc2c[nH]cn2)NC(=O)[C@@H](NC(=O)[C@@H](N)Cc2ccc(O)cc2)CC(=O)N([C@@H](Cc2ccc(O)cc2)C(N)=O)[C@@](C)(C(=O)O)NC(=O)[C@H](Cc2ccccc2)NC1=O`: in [6], the Selectivity ratio was determined as 21. The compound further yielded an EC50 in assay [7] of 5.56 nM.
Turning to `C[C@@H]1NC(=O)[C@H](CC(N)=O)NC(=O)[C@H](Cc2c[nH]c3ccccc23)NC(=O)[C@H](CCCN=C(N)N)NC(=O)[C@@H](Cc2ccccc2)NC(=O)[C@H](C)NC(=O)[C@@H](NC(=O)[C@@H](N)Cc2ccc(O)cc2)CC(=O)N([C@@H](Cc2ccc(O)cc2)C(N)=O)[C@@](C)(C(=O)O)NC(=O)[C@H](Cc2ccccc2)NC1=O`, the Selectivity ratio in [6] is 80. Further, a half-maximal effect in assay [7] (EC50) was put at 29 nM.
In the case of `C[C@@H]1NC(=O)[C@H](CC(N)=O)NC(=O)[C@H](Cc2c[nH]c3ccccc23)NC(=O)[C@H](CCCCN)NC(=O)[C@@H](Cc2ccccc2)NC(=O)[C@H](Cc2c[nH]cn2)NC(=O)[C@@H](NC(=O)[C@@H](N)Cc2ccc(O)cc2)CC(=O)NC[C@@H](C(=O)N[C@@H](Cc2ccc(O)cc2)C(N)=O)NC(=O)[C@H](Cc2ccccc2)NC1=O`, the values for the EC50 in assay [2], in assay [3] and in assay [4] were 680 nM, 8600 nM and 800 nM, respectively.
With `C[C@@H]1NC(=O)[C@H](CC(N)=O)NC(=O)[C@@H]2Cc3ccccc3CN2C(=O)[C@H](CCCN=C(N)N)NC(=O)[C@@H](Cc2ccccc2)NC(=O)[C@H](Cc2c[nH]cn2)NC(=O)[C@@H](NC(=O)[C@@H](N)Cc2ccc(O)cc2)CC(=O)N([C@@H](Cc2ccc(O)cc2)C(N)=O)[C@@](C)(C(=O)O)NC(=O)[C@H](Cc2ccccc2)NC1=O`, the Selectivity ratio in assay [6] turned out to be 13. In assay [7], this compound registered a 50% effective concentration (EC50) of 3400 nM.
